In publication PMC3128789 (Nuclear medicine and biology, 2011):
Read-outs that look alike come from different tables or passages of the source.

What was measured:
[1] = by 5 h; cited from earlier work
hexokinase = conditions: cited from earlier work
glucose dehydrogenase = conditions: enzyme derived from rat liver; cited from earlier work
[2] = Urinary excretion of radioactivity; format: in vivo, Sprague-Dawley rats; conditions: by 24 h, 3H radioactivity
Method in brief: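 Rats under isoflurane received 74 kBq (2 μCi) [1-³H]6FDG by tail vein and were handled as in the ¹⁸F study: recovery in a metabolic cage for the later time points. Urine radioactivity was counted directly and expressed as a percentage of injected radioactivity at 1, 6 and 24 h.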

[3] = format: in vivo, Sprague-Dawley rats; conditions: 1 h biodistribution time
[4] = format: in vivo, Sprague-Dawley rats
[5] = HPLC quantification of neutral radioactivity; format: in vivo, Sprague-Dawley rats
[6] = intact rats, without phlorizin (SGLT inhibitor) pre-treatment; cited from earlier work
[7] = format: in vivo, Sprague-Dawley rats; conditions: average of all tissues, 1 h after i.v. injection
[8] = format: in vivo, Sprague-Dawley rats; conditions: liver
Method in brief: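 Rats under 2% isoflurane in oxygen received the tracer by tail vein: about 37 MBq (1 mCi) for the 1 h point and 370 MBq (10 mCi) for 6 h. Tissues were homogenised in 8 mL/g ice-cold ethanol:PBS:water (65:10:25) and spun 15 min at 23,500 × g, 4 °C. The methanol-water extract was dried, taken up in water and run on formate-form AG 1-X8 anion exchange, eluting with water then formic acid. Columns were counted afterwards.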

## CO[C@@H]([C@H](O)[C@H](O)CO)[C@@H](O)C=O [3OMG, 3-O-methyl-glucose, reference compound]
[1]
  urinary excretion: 50%
hexokinase
  phosphorylation by hexokinase in vitro: can be phosphorylated

## C[C@@H](O)[C@@H](O)[C@H](O)[C@@H](O)C=O [6-deoxy-D-glucose]
Glucose dehydrogenase
  activity of glucose dehydrogenase on substrate: same activity

## O=C[C@H](O)[C@@H](O)[C@H](O)[C@H](O)CF [6FDG, 6-fluoro-6-deoxy-D-glucose]
[2]
  urinary excretion of radioactivity, percentage of injected radioactivity: less than 8%
Glucose dehydrogenase
  activity of glucose dehydrogenase on substrate: same activity
hexokinase; preliminary evaluation
  phosphorylation by hexokinase in vitro: lack of its phosphorylation

## OC[C@H]1OC(O)[C@H](O)[C@@H](O)[C@@H]1O (stereo partly drawn) [D-glucose]
Glucose dehydrogenase
  activity of glucose dehydrogenase on substrate: same activity

## [3H]C1(O)O[C@H](CF)[C@@H](O)[C@H](O)[C@H]1O (stereo partly shown) [[1-^3H]6FDG]
[3]
  percentage of 3H radioactivity eluting with water, cation exchange column: ~100%
[4]; 24 h after i.v. injection
  blood radioactivity: negligible
[4]; average across tissues, 1 h
  percentage of 3H radioactivity eluting with water, anion exchange column: 101%
[4]; average across tissues, 24 h
  percentage of 3H radioactivity eluting with water, anion exchange column: 95%
[4]; individual tissues, 1 h
  percentage of 3H radioactivity eluting with water, anion exchange column: ≥ 90%
[5]; blood, 6 h
  percentage of radioactivity eluting as [1-3H]6FDG (HPLC): > 99%
[5]; heart, 1 h (lowest tissue)
  percentage of radioactivity eluting as 6FDG (HPLC): 90%
[5]; heart, 6 h (highest tissue)
  percentage of radioactivity eluting as [1-3H]6FDS (HPLC): 28%
[5]; heart, 6 h (lowest tissue)
  percentage of radioactivity eluting as 6FDG (HPLC): 69%
[5]; skeletal muscle, 24 h (highest tissue)
  percentage of radioactivity eluting as [1-3H]6FDS (HPLC): 31%
[5]; skeletal muscle, 24 h (lowest tissue)
  percentage of radioactivity eluting as 6FDG (HPLC): 65%

## O=C[C@H](O)[C@@H](O)[C@H](O)[C@H](O)C[18F] [[^18F]6FDG, [^18F]6-fluoro-6-deoxy-D-glucose]
[6]
  urinary excretion of [18F]6FDG: little urinary excretion
[7]
  percentage of homogenate 18F radioactivity in the methanol-water layer (extraction): 95.6 ± 2.6%
[8]; 1 h
  percentage of 18F radioactivity remaining bound to the anion exchange column: 1%
[8]; 6 h
  percentage of 18F radioactivity remaining bound to the anion exchange column: 5%
